PubChem BioAssay AID822 (SRMLSC, 2007)
The source made the active and inactive calls.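 Rule for the calls: active = half-maximal effective dose for blocking growth of human endothelial cells at most 100 µM; inactive = the rest.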

Tested on: HUVEC proliferation, viability ATP luminescence
Test: growth suppression of umbilical vein endothelial cells – cell-based, HUVEC, ATP luminescence, dose response (AID 822);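 note: cells exposed to compound for 72 h before the ATP read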
Outline: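 Assay system: HUVEC primary endothelial cells, low passage (≤12) | Doses: 0.039–20 µM, 0.2% DMSO | Incubation: 72 h compound exposure at 37 °C | Detection: CellTiter-Glo ATP luminescence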

Structure (SMILES)	EC50
CCCCC(=O)O[C@H]1CC[C@H]2[C@@H]3CCc4cc(O)ccc4[C@H]3CC[C@]12C	7.16 µM
CCC(CC)COC(=O)C(C#N)c1nc2ccccc2nc1N1CCN(CC)CC1 (centres undefined)	10.2 µM
N#C/C(=C/c1ccc(N2CCCCCC2)o1)c1ccc(F)cc1	12.6 µM
Oc1ccccc1NCC(O)Cn1ccc2ccccc21 (centres undefined)	8.76 µM
CCC(C)(C)NC(=O)C(c1ccc(C)o1)N(Cc1cccs1)C(=O)Cn1nnc2ccccc21 (centres undefined)	11.7 µM
COc1ccc(OC)c(CCNC(=O)Cn2sc3nc(C)cc(C)c3c2=O)c1	12.1 µM
CC1(C)Cc2c(C#N)c(N3CCN(C(=O)c4ccco4)CC3)nc(Cc3ccccc3)c2CO1	7.74 µM
CCc1ccc2c(c1)/C(=C/C(=O)c1cccs1)C(=O)N2	7 µM
COc1ccc(CNC(=O)c2cc3c(C)nc4ccccc4c3o2)c(OC)c1	11.8 µM
CC(C)COC(=O)c1ccc2c(c1O)C(=O)c1ccccc1C2=O	3.11 µM
Cc1ccccc1NS(=O)(=O)c1ccc(N2CCCC2=O)cc1	19.6 µM
O=C1CSC(=S)N1Cc1cccnc1	19.2 µM
CC1CCN(S(=O)(=O)c2ccc(NC(=O)Cn3nnc(-c4ccccc4F)n3)cc2)CC1	6.62 µM
Cc1cccc(-c2nc(CN3CCCC(C(=O)NC4CCC(C)CC4)C3)c(C)o2)c1 (centres undefined)	11.6 µM
Cc1ccc(C)c(N2CCN(CCCNC(=O)Cn3cc4c(n3)CCC(C)C4)CC2)c1 (centres undefined)	9.5 µM
Cc1cccc(C)c1N1CCN(c2ccc3nnc(C(F)(F)F)n3n2)CC1	5.78 µM
N=c1n(CCN2CCCCC2)c2ccccc2n1CC(O)c1cccc(Br)c1 (centres undefined)	9.51 µM
O=C1C=C(c2ccc(Cl)cc2)C(=O)N1Nc1ccccc1	10.7 µM
C=C(C)COc1ccc(-c2n[nH]c(C)c2-c2ccccc2OC)c(O)c1	13 µM
O=[N+]([O-])c1cccnc1N1CCC(c2cc(-c3cccc(C(F)(F)F)c3)n[nH]2)CC1	10.6 µM
CCOC(=O)N1CCN(c2ncnc3c2oc2nc(C(C)C)c4c(c23)CCC4)CC1	19.4 µM
Cc1cc(C)n(CC(O)Cn2c3ccc(Br)cc3c3cc(Br)ccc32)c(=O)n1 (centres undefined)	10.7 µM
COc1cc(OC)cc(C(=O)Nc2ccc(-c3nc4ccccc4o3)cc2)c1	6.75 µM
COc1cc(-c2nnc(COc3ccc4cc(Br)ccc4c3)o2)cc(OC)c1OC	12.1 µM
COc1ccc2nc(Nc3nc(CSc4nnnn4-c4ccccc4)cc(=O)[nH]3)nc(C)c2c1	4.49 µM
CCOC(=O)c1cnc(-n2nc(C)cc2C)nc1NC1CCCCC1	0.27 µM
CCOc1cc(C(=O)CSc2nnc(CNc3ccc(Cl)cc3)o2)ccc1NC(=O)CC	15.7 µM

Structure (SMILES)	EC50
COc1ccc(CNC(=O)c2c(N)n(CCCN3CCOCC3)c3nc4ccccc4nc23)cc1	10 µM
COc1ccc2cc3cc(C(=O)Nc4ccc5c(c4)OCCO5)oc3nc2c1	11.7 µM
Cc1cc(C)c2oc(-c3cccc(NC(=O)c4ccc(F)cc4)c3)nc2c1	19.3 µM
Cc1occc1-c1nnc(SCC(=O)NCc2cccs2)n1-c1ccc(F)cc1	15.2 µM
CCN(CC(O)Cn1c2ccccc2c2ccccc21)S(=O)(=O)c1ccc(C)cc1 (centres undefined)	11.5 µM
Cc1oc(-c2ccccc2F)nc1CN1CCC(C(=O)NCCC2=CCCCC2)CC1	12.4 µM
O=C(COc1ccc(Cl)cc1)Nc1ccccc1C(=O)NCc1ccco1	16.4 µM
CCN(CC)c1ccc2c(c1)oc(=O)c1c(Cl)cc(=O)oc12	2.05 µM
Cc1coc2c(O)cc3c(c12)OC1(N2CCCCC2)C(=O)NCCCC31 (centres undefined)	7.41 µM
O=C1c2[nH]nc(-c3ccccc3O)c2C(c2cccc(Cl)c2)N1Cc1ccco1 (centres undefined)	11 µM
CN(c1ccccc1)S(=O)(=O)c1ccc(C(=O)Nc2nnc(-c3ccc(F)cc3)o2)cc1	1.74 µM
O=C(Nc1cccc(-c2nc3ncccc3o2)c1)c1cc2ccccc2o1	14.1 µM
COC(=O)CCS(=O)(=O)c1nc(-c2ccccc2)cc(C(F)(F)F)n1	9.83 µM
CCCOC(=O)c1ccc(Oc2cn[nH]c2-c2ccc(OCC)cc2O)cc1	9.51 µM
N#Cc1nc(-c2ccc(OCc3ccccc3)cc2)oc1NCCCn1ccnc1	5.83 µM
CC1(C)Cc2c(c(N3CCOCC3)nc3snc(N)c23)CO1	11 µM
N#CC(c1ccccc1)c1ccc2c(C(F)(F)F)cc(C(F)(F)F)nc2n1 (centres undefined)	16.7 µM
COC(=O)c1c(C)n(-c2ccc(C)cc2)c2ccc(O)cc12	18.6 µM
Nc1nc(NC(=O)c2cccc(S(=O)(=O)N3CCCCCC3)c2)nc(-c2ccccc2)n1	12.8 µM
N/C(Cc1ccc(Cl)cc1)=N\OC(=O)c1ccc2ccccc2c1	9.87 µM
O=C(c1nn2c(C(F)(F)F)cc(-c3ccco3)nc2c1Br)N1CCCc2ccccc21	14.8 µM
CCCCN(CC)S(=O)(=O)c1ccc(C(=O)Nc2nnc(-c3ccccc3Cl)o2)cc1	3.8 µM
CCn1c(SCC(N)=O)nnc1-c1ccc2[nH]c(C)c(C)c2c1	> 10 µM (inactive)
COC(=O)C(CC(=O)c1ccc(Br)cc1)n1ccnc1 (centres undefined)	9.3 µM
Nc1nc(-c2ccccc2)cc(-c2ccccc2O)n1	12.4 µM
Cc1nn(CC(=O)Nc2ccc3c(c2)oc2ccccc23)c(=O)c2ccccc12	6.25 µM
Cc1cc(C)n(-c2nc(SCC(=O)N3CCCC3)c3c4c(sc3n2)CCCC4)n1	19.4 µM
